NCF1 inh: inhibitors of human p47phox binding; hit rate 0.53% among 220,000; inhibition, % at 24.7 µM; p47phox/p22phox peptide binding, fluorescence polarization, 2 h; AID 1274;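 active = inhibition above about 30%, limit read from the data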
Target sequence (P14598 whole entry, looked up): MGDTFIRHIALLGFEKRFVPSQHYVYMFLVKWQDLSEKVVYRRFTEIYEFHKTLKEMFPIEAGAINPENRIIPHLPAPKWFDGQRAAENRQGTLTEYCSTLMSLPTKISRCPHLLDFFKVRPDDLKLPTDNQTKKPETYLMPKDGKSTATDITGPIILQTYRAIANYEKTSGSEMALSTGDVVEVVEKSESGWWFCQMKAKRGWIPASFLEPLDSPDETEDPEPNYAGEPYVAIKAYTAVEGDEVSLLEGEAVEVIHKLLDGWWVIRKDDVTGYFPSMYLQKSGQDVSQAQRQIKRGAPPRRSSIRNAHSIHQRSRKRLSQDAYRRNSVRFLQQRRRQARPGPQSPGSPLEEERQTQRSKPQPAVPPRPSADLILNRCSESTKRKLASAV
pCIP destab: p/CIP protein destabilization; Q05BA5; F442A p/CIP-EGFP cells, EGFP fluorescence, 16 h; decrease of EGFP signal, % at 10 µM; hit rate 0.01% among 290,000;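 active = EGFP signal decrease of at least 30% at 10 µM or well 3 SD below plate mean, unless failing retest; inactive = the rest, including hits failing retest or dose response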
Dynein cargo inh: dynein cargo transport inhibition | 3617.4 mouse cells, GR-EGFP nuclear translocation imaging; test concentration mostly 20 µM; stimulated with dexamethasone, 1 µM; hits give low values | z-score, hits read low | hit rate 0.47% among 220,000 | AID 1381;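 active = plate z-score of nuclear minus cytoplasmic receptor signal below a set negative limit, without overly bright fluorescence or cell loss, cut at about -3.5 in these data, passing the limit was not always enough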;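 note: z-score of nuclear minus cytoplasmic ring GR-EGFP intensity difference per well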
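Also added – dexamethasone, 1.0 µM final · Buffer or medium – tet-free, stripped-serum medium · Schedule – induction 48 h, compound 1 h, agonist 30 min · Detection – formaldehyde fixation, Hoechst nuclear stain, 10x automated fluorescence imaging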
RAM network inh: blocks the yeast RAM network | hit rate 1.8% among 190,000 | S. cerevisiae dse1pr::URA3 reporter, 5-FOA growth OD615, 2 d; analog-sensitive cbk1-as2 kinase mutant strain | inhibition, % at 50 µM | AID 868;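 active = inhibition above a set limit, 3 SD over mean compound inhibition, cut at about 8.4% in these data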;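 note: inhibition rescues growth on 5-FOA so higher OD means more RAM inhibition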
Dynein confirm: dynein cargo transport inhibition, confirmation; shares compounds with Dynein cargo inh; 3617.4 GR-EGFP nuclear translocation imaging, dexamethasone-induced; calls only at 20 µM; hit rate 69% among 1,000;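 active = inhibition of receptor movement into the nucleus at or above a set limit in both runs, with normal cell brightness and cell count; inconclusive = limit reached in only one run, brightness and count normal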;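 note: dexamethasone at 1 µM final in well for 30 min; nuclear minus cytoplasmic GR-EGFP mean intensity difference in channel 2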
Hits are given with their value; 0 = inactive; ? = inconclusive; - = no result shown; + = active, no number. Sampled rows, rich in hits. Any-hit rate of the full collection: about 1.9%.

SMILES | NCF1 inh | pCIP destab | Dynein cargo inh | RAM network inh | Dynein confirm
OC(c1ccc(Cl)cc1)c1nccc2ccccc12 (stereo not drawn) | - | 0 | - | - | -
Cc1[nH]c2ccccc2c1C(=O)NS(=O)(=O)Nc1ccc(F)cc1 | 0 | 0 | 0 | 0 | -
CCN1/C(=C/C=C/C=C/C=C/c2sc3ccccc3[n+]2CC)Sc2ccccc21 | - | 0 | - | - | -
Nc1c(C(=O)N/N=C/c2ccc(F)cc2)oc2nc(-c3ccccc3)cc(-c3ccco3)c12 | 0 | 0 | 0 | - | 0
O=C(CSc1nccn(-c2cccc(F)c2)c1=O)Nc1ccc(Cl)cc1F | - | 0 | - | - | -
COc1ccc2cc(C3(C)NC(=O)N(CC(=O)NCC(F)(F)F)C3=O)ccc2c1 (stereo not drawn) | - | 0 | - | - | -
COc1cccc(NC(=O)NCc2ccccc2F)c1 | 0 | 0 | 0 | 0 | -
CCOC(=O)c1c(NC(=S)N2CCOCC2)sc2c1CCN(C(=O)OCC)C2 | 0 | 0 | -4.7 | - | +
COc1cc(/C=C2\COC/C(=C\c3ccc(O)c(OC)c3)C2=O)ccc1O | 0 | 0 | -5.7 | - | +
CCOC(=S)SCC(=O)Nc1nccs1 | 0 | 0 | 0 | 0 | -
COc1ccccc1-c1cc(C(F)(F)F)nc(S(C)(=O)=O)n1 | 0 | 0 | -4.6 | 0 | +
COc1cc(/C=C(/C(=O)c2cccs2)c2nc3ccccc3[nH]2)cc(OC)c1O | 0 | 0 | -4.6 | 0 | +
CN(C(=O)c1cc(COc2ccc(F)cc2Cl)on1)C1CCCc2ccccc21 (stereo not drawn) | - | 0 | - | - | -
CCOC(=O)COc1ccc(/C=C/[N+](=O)[O-])c(OCC(=O)OCC)c1 | 0 | 0 | -4.8 | 0 | +
CCCN1C(=O)/C(=C/C=C2\N(CC)c3ccccc3C2(C)C)SC1=S | 0 | 0 | 0 | 0 | 0
CS(=O)(=O)c1ccc(Cl)c(NC(=O)CCl)c1 | 0 | 0 | 0 | 0 | -
COc1cc2c(cc1OC)C(Cc1ccc(O)cc1)N(C)CC2 (stereo not drawn) | 0 | 0 | -4.7 | 0 | 0
COCCNC(=O)c1nn2c(C(F)(F)F)cc(-c3ccccc3)nc2c1Cl | - | 0 | - | - | -
COCCCNc1c2c3c(cccc3[nH]c1=O)C(=O)c1ccccc1-2 | 0 | 0 | -4.9 | 0 | +
CC[C@H](C)/C=C(C)/C=C/C(=O)Cc1cc(O)c(C)c(O)c1C=O | 0 | 0 | -3.8 | - | +
CCOc1ccc(/C=C/[N+](=O)[O-])c2ccccc12 | 0 | 0 | -3.9 | 0 | 0
O=c1c(Cl)cc(Cl)nn1-c1ccccc1 | 0 | 0 | -3.5 | 0 | +
Cc1ccc(-n2nnnc2CCl)cc1 | 0 | 0 | -6.1 | 0 | +
OCc1cccc(Nc2ncnc3sc4c(c23)CCCCC4)c1 | - | 0 | - | - | -
CCOC(=O)C1=C(C)N(C)C(=O)NC1c1c(O)ccc2ccccc12 (stereo not drawn) | - | 0 | - | - | -
SMILES | NCF1 inh | pCIP destab | Dynein cargo inh | RAM network inh | Dynein confirm
CCOc1ccccc1NC(=O)/C=C/c1ccccc1[N+](=O)[O-] | 0 | 0 | 0 | 0 | -
O=[N+]([O-])/C=C/c1cn(Cc2ccc(Cl)cc2)c2ccccc12 | 0 | 0 | -3.7 | 0 | 0
CCOC(=O)N1C/C(=C\c2ccccc2)C(=O)/C(=C/c2ccccc2)C1 | 0 | 0 | -4.9 | - | +
O=C(Nc1ccc(F)cc1)c1nn(-c2ccccc2)c(=O)cc1Cl | 0 | 0 | -5.4 | 0 | +
CCN1C(=O)/C(=C/C=C2/Sc3ccccc3N2CCO)SC1=S | 0 | 0 | 0 | 0 | -
Cc1ccc(-c2nnnn2-c2ccc(C)cc2)cc1 | 0 | 0 | 0 | 0 | -
CNC(=S)N1CCn2cccc2C1c1cc(OC)c(OC)c(OC)c1 (stereo not drawn) | 0 | 0 | 0 | 0 | -
CSc1ccccc1NC(=O)c1cccc(S(=O)(=O)N2CCN(C)CC2)c1 | - | 0 | - | - | -
Cc1ccc(S(=O)(=O)/N=C(\CCl)N2CCOCC2)cc1 | 0 | 0 | -3.8 | 0 | +
Cc1ccc(-c2cc(C(F)F)nc(S(C)(=O)=O)n2)cc1 | 0 | 0 | -4.5 | 0 | +
O=C(/C(=C/c1ccc(Cl)cc1)c1nc2ccccc2[nH]1)c1ccccc1 | 0 | 0 | -4.7 | 0 | +
COc1cc(N=c2ssnc2Cl)cc(OC)c1OC | 0 | 0 | 0 | 0 | -
COc1ccc(NC(=O)CSCC(=O)Nc2cc(Cl)ccc2N2CCCC2)cc1 | - | 0 | - | - | -
COc1ccccc1NC(=O)CSc1nnc(COc2ccccc2C)o1 | - | 0 | - | - | -
Cc1cc(-c2ccccc2)nc2cc(C(=O)NCc3ccco3)nn12 | 0 | 0 | 0 | 0 | -
COc1cc(N2C(=O)C=CC2=O)c(OC)cc1Cl | 0 | 0 | -5.1 | - | +
CCN1C/C(=C/c2ccc(OC)c(O)c2)C(=O)/C(=C/c2ccc(OC)c(O)c2)C1 | 0 | 0 | -6.3 | 0 | ?
COc1ccc(C2C(C#N)=C(N)Oc3c2sc2nc(C)cc(C)c32)cc1 (stereo not drawn) | 0 | 0 | -3.9 | 0 | 0
O=C(NCCN1CCOCC1)c1ccc(/C=C2\Sc3ccccc3N(Cc3ccccc3F)C2=O)cc1 | - | 0 | - | - | -
O=C(O)c1ccc(NC2=C(Cl)C(=O)c3ccccc3C2=O)cc1 | 0 | 0 | -5.2 | - | +
CCCCN1C(=O)/C(=C/C=C2\Oc3ccccc3N2CC)SC1=S | 0 | 0 | 0 | 0 | +
COc1cccc(Nc2ncccc2C(=O)NCc2ccccc2)c1 | 0 | 0 | 0 | 0 | 0
CC1=CC(=O)C(C(C)C)=C/C1=N/OS(=O)(=O)c1ccccc1 | 0 | 0 | -4.2 | - | 0
Cc1ccc(-c2csc3ncnc(Sc4nnc(CN5CCCCCC5=O)o4)c23)cc1 | 0 | 0 | -3.8 | 0 | +
CCOC(=O)COc1ccc2ccccc2c1/C=C/[N+](=O)[O-] | 0 | 0 | -4.8 | 0 | +
SMILES | NCF1 inh | pCIP destab | Dynein cargo inh | RAM network inh | Dynein confirm
CCOC(=O)COc1ccc2nsnc2c1 | 0 | 0 | 0 | 0 | -
CCNC(=S)N1CCN(CCN=CC2=C(O)CC(c3ccco3)CC2=O)CC1 (stereo not drawn) | 0 | 0 | 0 | 0 | -
CC(=O)O[C@@H]1C[C@H]2C(C)(C)C(=O)C=C[C@]2(C)[C@H]2CC[C@@]3(C)[C@H](c4ccoc4)OC(=O)[C@H]4O[C@]43[C@@]21C | 0 | 0 | -3.9 | 0 | +
O=C(O)CCc1ccc(-c2cccs2)n1CCC(=O)O | 0 | 0 | 0 | 0 | -
COc1ccc(OC(=O)NCCc2ccccc2)cc1 | 0 | 0 | 0 | - | -
CCOC(=O)c1c(NC(=S)N2CCCCC2)sc2c1CCN(C(=O)OCC)C2 | 0 | 0 | -3.6 | - | +
COc1ccc(NC(=O)CSc2nc3c(cc2C#N)CN(C)CC3)cc1 | 0 | 0 | - | 0 | -
Nc1ncc(Br)cc1S(=O)(=O)Nc1cc(C(F)(F)F)cc(C(F)(F)F)c1 | - | 0 | - | - | -
O=C(O)c1cccc(N=C2NC(=O)C(CO)(CO)S2)c1 | - | 0 | - | - | -
O=C1C=CC(O)(c2cc(=O)c3c(O)cc(O)cc3o2)C=C1 | 0 | 0 | -6.7 | 0 | +
COc1ccccc1-c1cc(C(F)(F)F)nc(S(=O)(=O)CCCC(=O)N2CCCCC2C)n1 (stereo not drawn) | 0 | 0 | -5.8 | 0 | ?
CC(=O)c1sc(NC(=O)C(C)Oc2ccc3c(C)cc(=O)oc3c2)nc1C (stereo not drawn) | - | 0 | - | - | -
CC1=CC(=O)C=C(C)C1=NOS(=O)(=O)c1ccccc1 | 0 | 0 | -5 | 0 | +
